From ChEMBL document CHEMBL5113551, “Fragment-Based Dynamic Combinatorial Chemistry for Identification of Selective α-Glucosidase Inhibitors” (ACS Med Chem Lett, 2022) come the findings set out here.

Series [1] is described as follows: Cytotoxicity against human HepG2 cells assessed as reduction in cell viability incubated for 24 hrs by CCK8 assay. It counts as toxicity, cell-based. On the technique in general: Tetrazolium dyes change colour on reduction, which living cells bring about.
In series [2] the target is T1, Alpha amylase (Homo sapiens, UniProt P0DUB6).
T1 sequence (P0DUB6 whole entry): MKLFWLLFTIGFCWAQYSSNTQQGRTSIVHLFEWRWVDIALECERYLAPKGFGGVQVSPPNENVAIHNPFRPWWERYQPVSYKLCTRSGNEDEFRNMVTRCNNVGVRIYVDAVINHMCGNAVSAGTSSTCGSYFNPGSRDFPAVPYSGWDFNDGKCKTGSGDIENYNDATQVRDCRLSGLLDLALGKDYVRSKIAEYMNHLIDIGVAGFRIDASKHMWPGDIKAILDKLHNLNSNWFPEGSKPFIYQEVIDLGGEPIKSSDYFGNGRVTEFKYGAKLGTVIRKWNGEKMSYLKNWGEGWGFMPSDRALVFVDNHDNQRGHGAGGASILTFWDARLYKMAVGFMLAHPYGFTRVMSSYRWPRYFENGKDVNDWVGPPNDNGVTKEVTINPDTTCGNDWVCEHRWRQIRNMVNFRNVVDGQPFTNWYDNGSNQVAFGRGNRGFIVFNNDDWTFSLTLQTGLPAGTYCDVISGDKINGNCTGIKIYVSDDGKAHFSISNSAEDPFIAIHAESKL
The experiment in a line: Inhibition of alpha-amylase (unknown origin).

Series [3] is described as follows: Inhibition of alpha glucosidase (unknown origin). Also noted: species or system Homo sapiens.
Series [4] is filed under the species Homo sapiens. Kind of series: Non-competitive inhibition of alpha glucosidase (unknown origin) using pNPG as substrate by Dixon plot analysis. The essentials: (§1)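 Inhibition kinetics used a slightly modified, previously described method. Reciprocal velocity was plotted against inhibitor concentration at several fixed substrate concentrations (Dixon plot). The competitive constant (Ki) and noncompetitive constant (αKi) were read from this plot.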

Series [5] is described as follows: Competitive inhibition of alpha glucosidase (unknown origin) using pNPG as substrate by Dixon plot analysis. Also on record: species or system Homo sapiens. The essentials: as §1
The species entered for series [6] is Homo sapiens. The experiment in a line: Mixed type of inhibition of alpha glucosidase (unknown origin) using pNPG as substrate by Lineweaver-Burk plot analysis. The essentials: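 Reaction velocity was measured across a range of substrate concentrations at several inhibitor concentrations. The data were plotted as 1/V versus 1/[S] and fitted linearly (Lineweaver–Burk). The quadrant where the lines intersect assigned the inhibition type, and the enzyme Km was derived from the same plot.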

Structures are written as SMILES. Some results are limits rather than exact numbers.

Consider `O=C(N/N=C/c1coc2ccc(O)cc2c1=O)c1cc2ccccc2[nH]1`, for which, in series [1], the CC50 at 24 h was over 200 µM. In addition, the IC50 in series [2] came to 151.46 µM; in series [3], 22.6 µM.
For `O=C(N/N=C/c1coc2ccccc2c1=O)c1nc2ccccc2[nH]1` the same measures were over 200 µM, over 200 µM and 32.5 µM.
In the case of `Cc1ccc(S(=O)(=O)Oc2ccc(/C=N/NC(=O)c3nc4ccccc4[nH]3)cc2)cc1`, the IC50 in series [2] is over 200 µM; in series [3], 168 µM.
Turning to `Cc1ccc(S(=O)(=O)Oc2ccc(/C=N/NC(=O)Cc3ccccn3)cc2)cc1`, the IC50 in series [2] and in series [3] was over 200 µM in each case.
In series [4], `Cc1ccc2occ(/C=N/NC(=O)c3cc4ccccc4[nH]3)c(=O)c2c1` returned an alphaKi of 2.75 µM. Also, the 50% cytotoxic concentration (CC50) at 24 h in series [1] is over 200 µM. Besides, in series [5], the inhibition constant Ki was 1.98 µM. Further, the Michaelis constant (Km) in series [6] stood at 930 µM. Moreover, the concentration for half-maximal inhibition (IC50) in series [2] is over 200 µM; in series [3] it was 2.52 µM.
Take `Cc1ccc(S(=O)(=O)Oc2ccc(/C=N/NC(=O)c3ccc(O)cc3)cc2)cc1`: the half-maximal inhibitory concentration (IC50) in series [2] and in series [3] was over 200 µM in each case.
For `C[C@H]1O[C@H](O[C@H]2[C@H](O)[C@@H](O)[C@@H](O[C@H]3[C@H](O)[C@@H](O)C(O)O[C@@H]3CO)O[C@@H]2CO)[C@H](O)[C@@H](O)[C@@H]1N[C@H]1C=C(CO)[C@@H](O)[C@H](O)[C@H]1O` (some centres not stated) [ACARBOSE], the concentration for half-maximal inhibition (IC50) in series [3] stood at 8.06 µM.
In the case of `O=C(N/N=C/c1coc2ccccc2c1=O)c1cc2ccccc2[nH]1`, the 50% cytotoxic concentration (CC50) at 24 h in series [1] is over 200 µM. Further, the figures for the half-inhibitory concentration (IC50) in series [2] and in series [3] were 128.1 µM and 6.49 µM, respectively.

In general, CC50 refers to the concentration giving 50% cytotoxicity. A word on the IC50: it is the concentration that inhibits the measured activity by half. A lower IC50 goes with inhibition by little substance. By Ki is commonly meant a measure of affinity in units of concentration, obtained from inhibition or displacement. Lower therefore signals a stronger hold on the target. The term Km denotes the concentration of substrate that gives half-maximal velocity.
